The values below come from ChEMBL document CHEMBL2169850, “3,6-bis(3-alkylguanidino)acridines as DNA-intercalating antitumor agents” (Eur J Med Chem, 2012).

Activity calls are given as the source filed them. No cut-off for these calls is given here.

Series [1] has as its target T1, DNA topoisomerase 1 (Homo sapiens) (UniProt P11387).
T1 sequence (whole entry): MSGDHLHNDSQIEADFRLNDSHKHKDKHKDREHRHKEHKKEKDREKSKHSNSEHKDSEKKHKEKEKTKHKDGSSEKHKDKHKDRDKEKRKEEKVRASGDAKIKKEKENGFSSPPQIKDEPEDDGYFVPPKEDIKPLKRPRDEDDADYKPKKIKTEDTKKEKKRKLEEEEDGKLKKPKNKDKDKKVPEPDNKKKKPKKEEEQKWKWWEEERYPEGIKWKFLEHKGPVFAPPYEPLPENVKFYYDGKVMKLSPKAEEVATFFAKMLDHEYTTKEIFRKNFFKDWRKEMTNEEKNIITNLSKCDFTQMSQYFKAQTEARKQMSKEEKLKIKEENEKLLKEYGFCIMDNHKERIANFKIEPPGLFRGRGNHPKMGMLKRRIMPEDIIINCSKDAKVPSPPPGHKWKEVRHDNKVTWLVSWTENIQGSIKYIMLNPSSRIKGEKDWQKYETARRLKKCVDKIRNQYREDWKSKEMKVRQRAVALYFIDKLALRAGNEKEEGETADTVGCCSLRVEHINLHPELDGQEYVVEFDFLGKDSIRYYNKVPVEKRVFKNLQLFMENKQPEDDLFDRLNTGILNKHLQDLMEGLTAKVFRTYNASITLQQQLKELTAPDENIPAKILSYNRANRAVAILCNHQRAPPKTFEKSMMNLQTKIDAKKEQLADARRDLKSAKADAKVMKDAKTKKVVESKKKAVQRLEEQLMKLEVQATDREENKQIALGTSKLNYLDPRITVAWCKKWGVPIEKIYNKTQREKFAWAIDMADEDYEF
The series can be described thus: Inhibition of human topoisomerase 1 assessed as reduction in pBR322 DNA relaxation of relaxation at 5 uM by DNA unwinding assay.

Series [2] addresses T1, DNA topoisomerase 1 (Homo sapiens). As to the kind of experiment: Inhibition of human topoisomerase 1 assessed as reduction in pBR322 DNA relaxation of relaxation at 60 uM by DNA unwinding assay.
The test system of series [3] is Nucleic Acid. As to the kind of experiment: Binding affinity to Escherichia coli pUC19 DNA assessed as reduction in DNA mobility to 5 to 80 uM by EMSA. It counts as nucleic-acid assay. The method, boiled down:
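Supercoiled pUC19 plasmid incubated with compound at 5, 20, 40, 60 or 80 µM. Native agarose gel electrophoresis run with no ethidium bromide in the gel; band mobility was then read.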
(In general: A gel shift assay detects complexes by their altered migration in electrophoresis.)

Series [4] concerns Nucleic Acid. The series can be described thus: Binding affinity to calf thymus DNA increase in DNA viscosity at 12 to 60 uM by viscosimetric titration assay. It counts as nucleic-acid assay. The conditions noted are these: Bos taurus. The method, boiled down: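 Relative viscosity of ctDNA (3.11 × 10^-8 M) with compound at 12–60 × 10^-6 M was measured by automated microviscometry in a 1.6 mm capillary at 25 °C, in 10 mM Tris, pH 7.4. Solution density was also measured.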

Series [5] relates to Nucleic Acid. The series can be described thus: Binding affinity to calf thymus DNA at 6.5 uM by CD spectroscopy. It counts as nucleic-acid assay. As to conditions: Bos taurus. The procedure, abridged: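 CD spectra were recorded in 1 mm quartz cuvettes in 0.01 M Tris, pH 7.4, with 6.52 µM compound and ctDNA. Each spectrum is the mean of three scans after buffer background subtraction.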

The test system of series [6] is Nucleic Acid. As to the kind of experiment: Binding affinity to calf thymus DNA by spectrofluorimetric titration assay. It counts as nucleic-acid assay. The conditions noted are these: Bos taurus. The procedure, abridged: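 Fluorescence titration at 25 °C in 0.01 M Tris, pH 7.4. Compound (9.58 × 10^-6 M) was titrated with ctDNA from 0 to 2.57 × 10^-4 M bp, excited at 384 nm, and emission recorded from 400 to 600 nm. K and n were obtained from McGhee–von Hippel fits of Scatchard data.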

The subject of series [7] is Nucleic Acid. The series can be described thus: Binding affinity to calf thymus DNA assessed as melting temperature at 12.4 uM by thermal denaturation study. It counts as nucleic-acid assay. As to conditions: Bos taurus.
The subject of series [8] is Nucleic Acid. As to the kind of experiment: Binding affinity to calf thymus DNA assessed as hypochromacity at 12.8 uM by UV-visible absorption spectroscopy. The conditions noted are these: Bos taurus.
The subject of series [9] is HL-60. The series can be described thus: Drug uptake in human HL60 cells with normal morphology at 50 uM incubated for 18 hrs by fluorescence microscopy. It counts as ADME, cell-based. The conditions noted are these: hl-60, 18 h. The method, boiled down: (§1)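 HL-60 cells were treated with 50 µM compound for 18 h, washed with PBS, resuspended in HBSS and mounted as native slides. Cells were imaged by inverted fluorescence microscopy at 40×, with excitation 360/40 and emission 470/40. The fluorescence channel was merged with brightfield images.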

Series [10] relates to HL-60. As to the kind of experiment: Drug uptake in human HL60 cells with necrotic morphology at 50 uM incubated for 18 hrs by fluorescence microscopy. It counts as ADME, cell-based. As to conditions: hl-60, 18 h. The method, boiled down:
as §1

Series [11] has as its system HL-60. As to the kind of experiment: Induction of apoptosis in human HL60 cells at 5 to 25 uM incubated for 24 hrs by AnnexinV/propidium iodide staining method. It counts as functional, cell-based. The method, boiled down:
(§2)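 HL-60 cells (1.5 × 10^5) were treated at 5–25 µM for 24, 48 or 72 h and harvested. They were stained with Annexin V-FITC for 10 min in HEPES/CaCl2/NaCl binding buffer, washed, briefly stained with PI (1 mg/mL) and analysed by flow cytometry for apoptosis and necrosis. Mean ± SD, n ≥ 3.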

Series [12] relates to HL-60. As to the kind of experiment: Antiproliferative activity against human HL60 cells assessed as cell number at 25 uM incubated for 72 hrs by Coulter counting method. It counts as functional. The procedure, abridged:
(§3)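 HL-60 cells in RPMI with 10% heat-inactivated FCS, antibiotics and amphotericin, 37 °C, 5% CO2, seeded in 60 mm dishes. Compound added at 5, 15 or 25 µM for 24, 48 or 72 h. Absolute cell counts taken by Coulter counter and expressed as percentage of untreated control. Mean ± SD of at least three independent experiments; one-way ANOVA with Tukey test, p < 0.05.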

Series [13] deals with HL-60. As to the kind of experiment: Antiproliferative activity against human HL60 cells assessed as cell number at 15 uM incubated for 72 hrs by Coulter counting method. It counts as functional. The method, boiled down: as §3
The test system of series [14] is HL-60. As to the kind of experiment: Antiproliferative activity against human HL60 cells assessed as cell number at 5 uM incubated for 72 hrs by Coulter counting method. It counts as functional. The method, boiled down: as §3
Series [15] deals with HL-60. The series can be described thus: Antiproliferative activity against human HL60 cells assessed as cell number at 15 uM incubated for 48 hrs by Coulter counting method. It counts as functional. The method, boiled down:
as §3

Series [16] has as its system HL-60. The series can be described thus: Antiproliferative activity against human HL60 cells assessed as cell number at 25 uM incubated for 48 hrs by Coulter counting method. It counts as functional. The procedure, abridged:
as §3

In series [17] the test system is HL-60. As to the kind of experiment: Antiproliferative activity against human HL60 cells assessed as cell number at 5 uM incubated for 48 hrs by Coulter counting method. It counts as functional. The procedure, abridged:
as §3

For series [18], the system named is HL-60. As to the kind of experiment: Antiproliferative activity against human HL60 cells assessed as cell number at 15 uM incubated for 24 hrs by Coulter counting method. It counts as functional. The procedure, abridged:
as §3

The subject of series [19] is HL-60. As to the kind of experiment: Antiproliferative activity against human HL60 cells assessed as cell number at 25 uM incubated for 24 hrs by Coulter counting method. It counts as functional. The method, boiled down: as §3
The test system of series [20] is HL-60. The series can be described thus: Antiproliferative activity against human HL60 cells assessed as cell number at 5 uM incubated for 24 hrs by Coulter counting method. It counts as functional. The method, boiled down: as §3
Series [21] concerns HL-60. As to the kind of experiment: Induction of necrosis in human HL60 cells at 5 to 25 uM incubated for 72 hrs by AnnexinV/propidium iodide staining method. It counts as functional, cell-based. The method, boiled down: (§4)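 HL-60 cells (1.5 × 10^5) were exposed to compound, then stained 10 min with Annexin V-FITC in HEPES/CaCl2/NaCl binding buffer. Cells were washed, briefly stained with propidium iodide and analysed by flow cytometry for apoptotic and necrotic fractions. Mean ± SD of at least three independent experiments.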

Series [22] relates to HL-60. As to the kind of experiment: Induction of necrosis in human HL60 cells at 5 to 25 uM incubated for 24 hrs by AnnexinV/propidium iodide staining method. It counts as functional, cell-based. The procedure, abridged:
as §4

In series [23] the test system is HL-60. As to the kind of experiment: Induction of apoptosis in human HL60 cells at 5 to 25 uM incubated for 48 hrs by AnnexinV/propidium iodide staining method. It counts as functional, cell-based. The procedure, abridged:
as §2

The test system of series [24] is HL-60. As to the kind of experiment: Induction of apoptosis in human HL60 cells at 5 to 25 uM incubated for 72 hrs by AnnexinV/propidium iodide staining method. It counts as functional, cell-based. The procedure, abridged: as §2
Series [25] deals with HL-60. The series can be described thus: Induction of necrosis in human HL60 cells at 5 to 25 uM incubated for 48 hrs by AnnexinV/propidium iodide staining method. It counts as functional, cell-based. The procedure, abridged: as §4
Series [26] concerns HL-60. The series can be described thus: Induction of caspase-3 activation in human HL60 cells at 25 uM incubated for 72 hrs by FACS assay. It counts as functional. The method, boiled down:
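HL-60 cells were treated for 72 h, washed in cold PBS, fixed and permeabilized for 20 min on ice. They were incubated with a FITC anti-active caspase-3 antibody for 30 min at RT and analysed by flow cytometry. Results are the percentage of positively stained cells; mean ± SD, n ≥ 3.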

Series [27] relates to HL-60. As to the kind of experiment: Induction of caspase-3 activation in human HL60 cells at 5 to 25 uM incubated for 24 to 72 hrs by FACS assay. It counts as functional, cell-based. The procedure, abridged: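 HL-60 cells (RPMI with 10% heat-inactivated FCS, 37 °C, 5% CO2) were seeded in dishes and treated 24, 48 or 72 h. Cells were fixed and permeabilized 20 min on ice, then stained 30 min at RT with FITC anti-active caspase-3 antibody. Read-out was the percentage of positive cells by flow cytometry. Mean ± SD of at least three independent experiments; ANOVA with Tukey.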

Consider `CCCNC(=N)Nc1ccc2cc3ccc(NC(=N)NCCC)cc3nc2c1`, for which the result in series [1], in series [3], in [4] and in series [5] was Active. Also, the “Topoisomerase 1 inhibition (active/inactive)” value in series [2] was “Active”. The molecule also came in with a K in series [6] of 5.01 ×10⁵ /M. The midpoint of thermal melting (Tm) (as a rule, the temperature at the midpoint of the melting transition) in [7] came to 85 °C. Also, the Activity in series [8] was 32%.

On to `CCCCCNC(=N)Nc1ccc2cc3ccc(NC(=N)NCCCCC)cc3nc2c1.Cl.Cl.O`, for which the Drug uptake result in [9] and in [10] was “Active” each time. The outcome in [11], in series [3], in [21], in series [22], in series [23] and in series [24] was inactive. The result in series [25] and in [27] was inactive. In addition, the Activity in series [12] is listed as 48.67%; in [13], 54.4%; in series [14], 83.3%; in [15], 77.14%; in series [16], 67.98%; in [17] it was 81.9%. Besides, the Activity in series [18] came to 75.2%; in series [19], 78.32%; in series [20], 76.19%; in series [26], 46.8%; in series [8] it was 31%. In addition, the result in [1], in series [4] and in series [5] was Active. Also, the “Topoisomerase 1 inhibition (active/inactive)” value in [2] was “Active”. For the same molecule, the K in series [6] is 2.36 ×10⁵ /M. In addition, the midpoint of thermal melting (Tm) in series [7] is 88 °C.

For the molecule `CCCCNC(=N)Nc1ccc2cc3ccc(NC(=N)NCCCC)cc3nc2c1`, the result in [1], in [3], in series [4] and in series [5] was Active. In addition, in series [2], the “Topoisomerase 1 inhibition (active/inactive)” value was “Active”. For the same molecule, in [6], the K came out at 4.25 ×10⁵ /M. Also, the Tm in series [7] turned out to be 86 °C. Moreover, the Activity in series [8] came out at 17%.
